PfM18AAP inh-1 = blocks P. falciparum M18 aspartyl aminopeptidase | recombinant PfM18AAP, H-Glu-NHMec fluorogenic cleavage | 1.2% of 290,000 active | AID 1822 | inhibition, % at 7.35 µM;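 active = inhibition above the campaign mean inhibition over all tested compounds plus 3 SD, cut at about 28% in these data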;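 also: 0% = plate median of test compound wells and 100% = 2 mM ZnCl2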
p97 ATPase inh = inhibitors of human p97 ATPase | P55072 | recombinant p97 ATPase, Kinase-Glo ATP luminescence, 3 h | inhibition, % at 8 µM | 0.42% of 220,000 active | AID 1481; in the data active = inhibition above about 15%;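 also: 0% = DMSO vehicle and 100% = wells lacking enzyme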
Target sequence (P55072 whole entry, looked up): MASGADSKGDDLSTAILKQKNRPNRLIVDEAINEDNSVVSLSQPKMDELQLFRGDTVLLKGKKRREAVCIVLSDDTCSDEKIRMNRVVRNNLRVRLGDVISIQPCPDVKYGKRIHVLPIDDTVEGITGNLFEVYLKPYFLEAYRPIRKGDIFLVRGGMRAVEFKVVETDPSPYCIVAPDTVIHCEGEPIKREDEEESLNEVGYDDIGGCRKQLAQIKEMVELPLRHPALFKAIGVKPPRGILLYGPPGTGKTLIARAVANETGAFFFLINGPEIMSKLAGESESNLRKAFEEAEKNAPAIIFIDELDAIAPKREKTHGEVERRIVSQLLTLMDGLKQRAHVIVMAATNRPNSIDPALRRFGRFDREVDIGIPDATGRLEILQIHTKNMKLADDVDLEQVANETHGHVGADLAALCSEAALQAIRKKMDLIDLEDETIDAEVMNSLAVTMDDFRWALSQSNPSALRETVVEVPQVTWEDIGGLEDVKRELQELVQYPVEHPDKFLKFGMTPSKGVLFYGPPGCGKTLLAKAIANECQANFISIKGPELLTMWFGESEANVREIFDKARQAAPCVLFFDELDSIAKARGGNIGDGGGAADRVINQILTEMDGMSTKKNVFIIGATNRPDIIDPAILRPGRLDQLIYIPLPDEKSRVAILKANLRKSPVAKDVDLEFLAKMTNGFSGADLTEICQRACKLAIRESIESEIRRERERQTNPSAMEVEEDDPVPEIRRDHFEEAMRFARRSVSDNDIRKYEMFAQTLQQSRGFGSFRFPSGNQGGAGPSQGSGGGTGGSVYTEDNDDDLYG
HCV NS3 hel inh = inhibitors of Hepatitis C virus NS3 helicase | AID 1800 | 0.56% of 290,000 active | inhibition, % at 10.9 µM | NS3 helicase DNA unwinding, Cy5 molecular beacon fluorescence;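 active = inhibition above the mean of all tested compounds plus 3 SD, set per campaign, cut at about 35% in these data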;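 also: 0% = DMSO wells and 100% = thioflavine S control wells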
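Assay system: hepatitis C virus NS3 helicase domain fragment enzyme. Also added: annealed dual-labelled DNA beacon duplex, ATP-started. Timing: 1 h reaction at 25 °C, ATP-initiated. Technique: Cy5 fluorescence at 0 and 60 min, beacon hairpin quenching. Evaluation: % inhibition of unwinding. Replication: one well per compound.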
XBP1 UPR activ = adaptive UPR (XBP1) activation. 0.33% of 330,000 active. AID 463104. CHO-XBP1 luciferase reporter, IRE1-XBP1 UPR activation, luminescence; percent of tunicamycin response, DMSO as zero. activation, % at 20 µM;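 active = versus positive control, 20 µM dose yields 30% or more activation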;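 also: 100% = tunicamycin at 10 µg/mL and 0% = DMSO only wells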
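Assay system: IRE1-XBP1 luciferase reporter CHO line. Input: 1000 cells/well. Buffer or medium: F12 with 10% serum. Doses: 20 µM, 1% DMSO. Times: overnight seeding at 37 °C, 6 h compound treatment at 37 °C. Technique: Steady-Glo luciferase glow luminescence, 10 min after reagent addition.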
CHOP inhibitor = CHOP inhibition in unfolded protein response; 3.8% of 220,000 active; inhibition, % at 10 µM; AID 2732; CHO-K1 CHOP-promoter luciferase, tunicamycin-induced, 15-18 h;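 active = compounds that reduced the stress-induced luciferase reporter signal by more than about 70% of percent inhibition, limit read from the data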;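 also: 0% = tunicamycin plus vehicle and 100% = wells without tunicamycin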
CHOP UPR activ = activators of apoptotic arm of unfolded protein response (CHOP); 0.34% of 330,000 active; activation, % at 10 µM; CHO-CHOP luciferase reporter, UPR activation, luminescence; percent of tunicamycin response over DMSO baseline;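 active = at 10 µM dose, activation of 40% or more, normalized to positive control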;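 also: 100% = tunicamycin at 10 µg/mL and 0% = DMSO alone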
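Test system: CHO-CHOP cells, stable luciferase reporter of PERK-eIF2a-CHOP signalling | Quantity: 500 CHO-CHOP cells per well | Buffer or medium: F12 plus 10% serum | Compound dosing: 10 µM single point, 0.5% DMSO | Schedule: 6 h compound treatment, 37 °C | Signal: Luciferase luminescence | Control set: Tunicamycin high control, DMSO low control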
PfM18AAP inh-2 = confirmation of Plasmodium falciparum M18 aspartyl aminopeptidase inhibitors; recombinant PfM18AAP, H-Glu-NHMec fluorogenic cleavage; inhibition, % at 7.35 µM; shares compounds with PfM18AAP inh-1; 28% of 2,400 active; AID 2170;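 active = mean inhibition over replicate wells above the hit cutoff set for the earlier primary screen, cut at about 29% in these data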;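 also: 0% = median of test compound wells and 100% = 2 mM ZnCl2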
CTSL1 counter = counter-screen for PFM18AAP inhibitors: confirmation of human cathepsin L inhibitors; shares compounds with PfM18AAP inh-1; purified cathepsin L1, Z-Leu-Arg-MCA fluorescence; inhibition, % at 5.96 µM; 2,400 tested, under 10 active; AID 2178;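 active = average inhibition across replicates above the hit cutoff set in the earlier primary screen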;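 also: 0% = median of test compound wells and 100% = Z-Phe-Ala-diazomethylketone 1 µM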
* hit, by the source's call; · = not tested or not shown. Only some compounds are listed: those with a hit (about 4.5% of all), similar ones and a draw of the others.

SMILES	PfM18AAP inh-1	p97 ATPase inh	HCV NS3 hel inh	XBP1 UPR activ	CHOP inhibitor	CHOP UPR activ	PfM18AAP inh-2	CTSL1 counter
Cc1ccc(C(=O)Nc2nnc(CC(=O)N/N=C/c3ccc(O)c(O)c3)s2)cc1	55.6*	·	15.9	-0.1	·	2.3	50.5*	4.5
COC(=O)c1cc(S(=O)(=O)N2CCC(c3cc(OC)ccc3OC)C2)c[nH]1 (centres undefined)	-0.4	·	-2.9	-5.9	·	3.4	·	·
Cc1ccc(S(=O)(=O)NCC(c2ccccc2)N2CCN(c3ccc(F)cc3)CC2)cc1 (centres undefined)	-1.6	·	-5.7	-4.4	·	2.1	·	·
CN1CCN(S(=O)(=O)c2ccc(Cl)s2)CC1	-3.9	·	2.5	-2.8	·	1.2	·	·
Cc1sc(NC(=S)Nc2ccc(F)cc2)c(C(N)=O)c1C	47.1*	6.8	15.7	·	6.7	·	-5.5	-1.1
COc1cccc(/C=N/N2C(=O)CSC2=S)c1O	32.0*	6.1	7.3	-0.1	19.8	1.0	26.0	0.3
N#C/C(=C(/O)CN1CCCCC1)c1nc(-c2ccc(Cl)cc2)cs1	2.2	2.2	8.7	2.6	42.4	1.9	·	·
COC(=O)c1ccccc1CSc1nsc(/C=C/N(C)C)c1C#N	48.0*	·	22.8	-2.3	·	-2.4	6.0	2.0
N#Cc1c(N)oc(-c2ccc3c(c2)OCO3)c1-c1ccc2c(c1)OCO2	47.9*	-4.7	12.7	3.6	13.3	2.0	16.0	-2.1
O=C(CNc1ccc(Oc2ccccc2)cc1)N1CCOCC1	42.1*	-3.1	-5.9	-6.0	-12.2	-3.3	-37.4	-2.5
O=C1NC(=O)/C(=C/c2ccc(N3CCOCC3)o2)N1	9.3	4.6	-0.2	-4.0	9.2	0.6	·	·
O=C(Cc1cccs1)NNC(=S)NC(=O)c1ccco1	33.5*	-2.6	0.4	-3.4	14.0	-0.7	-16.1	-2.8
O=C1/C(=C/c2ccncc2)SC(=S)N1Nc1ccccc1	32.2*	-2.1	3.3	0.4	14.4	3.4	9.7	-6.5
CCN(C(=O)C(C)N1C(=O)/C(=C/c2ccco2)SC1=S)C1CCS(=O)(=O)C1 (centres undefined)	43.2*	·	22.0	-5.8	·	0.7	-43.1	2.4
CCCN(C(=O)CSCC(=O)Nc1ccc(OC)cc1)c1c(N)n(Cc2ccccc2)c(=O)[nH]c1=O	·	·	·	-2.0	·	0.0	·	·
O=C1NC(=O)/C(=C\c2ccc(N3CCOCC3)o2)N1	36.9*	-0.7	-12.6	-1.7	-25.6	3.8	-29.6	-6.3
CC1CCC2(CC1)NC(=S)N(c1ccccc1)N2 (centres undefined)	44.9*	1.4	-6.4	-0.4	-0.3	-0.9	-24.4	1.7
COc1ccc(-n2c(O)c(/C=N/n3cnnc3)c3ccccc3c2=O)cc1	66.9*	10.2	34.2	-3.0	-8.3	-1.8	74.3*	4.8
C=CCSc1nc(N)c(C(=O)Nc2ccccc2OC)cc1C(=O)Nc1ccccc1	-4.2	3.2	-2.0	-1.8	9.9	0.3	·	·
CC(C)n1c(SCC(=O)Nc2nncs2)nnc1-c1ccco1	74.1*	·	18.7	-1.1	·	0.2	60.2*	-2.6
O=C(O)C1OC(Oc2c(-c3ccc(O)c(O)c3)oc3cc(O)cc(O)c3c2=O)C(O)C(O)C1O (centres undefined)	64.7*	9.6	3.6	-0.7	8.1	1.1	43.1*	4.1
COCCN(C(=S)Nc1ccc(OC)c(Cl)c1)C1CCN(C(C)C)CC1	36.3*	-1.3	13.7	-0.2	-13.6	-0.2	3.6	-6.8
Oc1cc(O)c2c(c1)O[C@H](c1ccc(O)c(O)c1)[C@H](O)C2	81.1*	·	-0.5	-0.6	·	0.1	66.1*	1.4
CC(C)Cn1c(-c2ccccc2F)n[nH]c1=S	32.5*	2.5	2.3	-0.2	-9.2	4.2	1.3	-0.9
COCCCNC(=S)NNC(=S)Nc1ccc(F)cc1F	32.4*	1.1	9.2	-0.4	-5.7	1.8	-18.6	3.1
SMILES	PfM18AAP inh-1	p97 ATPase inh	HCV NS3 hel inh	XBP1 UPR activ	CHOP inhibitor	CHOP UPR activ	PfM18AAP inh-2	CTSL1 counter
COc1ccc(C(=O)NCCS(=O)(=O)N2CCc3ccccc3C2)cc1OC	·	·	·	-1.3	·	2.4	·	·
O=[N+]([O-])c1ccc(CSC2=NCCN2)cc1	5.3	·	-4.1	-1.4	·	2.0	·	·
Cc1cccc(NC(=S)NC2CCCC2)n1	43.7*	-2.9	19.3	0.3	9.7	-0.7	-3.3	7.2
Cc1cccc(C)c1NC1=C(Cl)C(=O)OC1OC(=O)c1ccccc1 (centres undefined)	-7.7	-1.2	-1.9	-3.5	19.0	1.2	·	·
O=c1c2cc(N3CCOCC3)ccc2[nH]c(=S)n1Cc1ccccn1	43.6*	4.2	6.4	3.1	5.2	0.0	-2.6	-1.9
Cc1ccc(NC(=S)N(CCN(C)C)Cc2cccs2)c(C)c1	36.2*	4.2	6.5	-2.2	6.4	0.7	7.5	0.7
CC(=O)Nc1ccc(-c2cc(NC(C)=O)n(-c3ccccc3)n2)cc1	1.5	8.1	3.8	-0.1	-9.6	-0.5	·	·
Cc1cc(C)nc(SCC(=O)Nc2ccc(N3CCOCC3)c(Cl)c2)n1	-18.0	3.4	-8.2	-2.8	·	1.6	·	·
O=C(Nn1c(O)c(C=C2N=c3ccccc3=N2)sc1=S)c1ccccc1Cl	53.6*	8.8	1.3	3.5	20.8	-1.9	-30.5	-0.7
CN(C)S(=O)(=O)c1cccc(C(=O)NCC(C)(C)CNC(=O)c2cccc(S(=O)(=O)N(C)C)c2)c1	-5.0	·	2.8	-5.3	·	-0.2	·	·
NC1=NC(=O)/C(=C/c2cccs2)S1	-6.8	2.7	4.7	2.6	-11.9	0.3	·	·
CCOC(=O)C1=C(C)NC(=S)NC1c1ccc(OC(=O)c2ccco2)cc1 (centres undefined)	4.8	-7.2	1.0	0.0	-5.9	3.4	·	·
NS(=O)(=O)c1ccc(NNC(=O)c2sccc2Cl)cc1	52.0*	-5.9	11.2	-1.7	13.6	-0.3	27.8	-7.8
CS(=O)(=O)c1cccc(S(=O)(=O)N2CCCCCC2)c1	-3.5	·	-0.7	0.7	·	2.1	·	·
O=C(Nc1ccc(Br)cc1Cl)Nn1cnnc1	74.9*	3.8	3.9	0.9	-13.5	0.3	78.1*	-0.2
CCn1c2ccccc2c2cc(NC(=O)c3ccc(=O)oc3)ccc21	4.3	3.3	-1.9	19.2	26.6	3.9	·	·
N=C1S/C(=C\c2ccccc2F)C(=O)N1c1ccc(F)cc1	0.0	4.1	-1.1	-2.6	-4.4	-1.3	·	·
O=C(NCC1CCCO1)c1ccc2c(c1)N(Cc1ccccc1)C(=O)CS2=O (centres undefined)	42.4*	4.7	-1.9	-3.4	22.4	-1.3	-63.0	-4.8
Cc1nnsc1C(=O)N/N=C/c1ccccc1	3.4	6.9	0.3	6.0	28.5	-0.4	·	·
CC(C)CCC(C(=O)O)C(C)CC(=O)Nc1ccn(-c2ccccc2)n1 (centres undefined)	-9.6	0.9	9.9	-1.4	-5.8	0.2	·	·
COCc1[nH]nc2c1C(c1cc(OC)c(O)c(OC)c1)C(C#N)=C(N)O2 (centres undefined)	37.6*	6.4	1.5	0.9	0.3	-0.2	-4.3	4.7
